Consider 6 molecules from ChEMBL document CHEMBL4673180, “Synthesis of quinone imine and sulphur-containing compounds with antitumor and trypanocidal activities: redox and biological implications” (RSC Med Chem, 2020).

Data set [1] deals with NCI-H460. Kind of data set: Cytotoxicity against human NCI-H460 cells assessed as reduction in cell viability after 72 hrs by MTT assay. The format is functional, cell-based. Conditions: NCI-H460, 72 h. The essentials:
(§1)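 Cells were grown in medium with 10% FBS, 2 mM L-glutamine, penicillin and streptomycin at 37 °C, 5% CO2. Compounds in DMSO (0.1% final) were applied for 72 h. MTT (0.5 mg/mL) was added for 3 h, formazan dissolved in DMSO, and absorbance read at 550 nm. IC50 by nonlinear regression; three independent experiments in triplicate.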
In general terms: Tetrazolium dyes change colour on reduction, which living cells bring about.

Data set [2] has as its system Trypanosoma cruzi. The experiment in a line: Antitrypanosomal activity against Trypanosoma cruzi Y strain bloodstream trypomastigotes assessed as lysis of parasite in absence of mouse blood incubated for 24 hrs by Neubauer chamber method. The format is functional, organism-based. In a few lines:
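T. cruzi Y strain bloodstream trypomastigotes came from infected albino mice at peak parasitaemia and were purified by differential centrifugation. They were exposed to compounds for 24 h at 37 °C without blood. Parasites were counted in a Neubauer chamber, and IC50 is the concentration lysing 50% of parasites. Values are mean ± SD of at least three independent experiments.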

Data set [3] in a line: Selectivity index, ratio of IC50 for mouse L929 cells to IC50 for human K-562 cells after 72 hrs by MTT assay. The format is toxicity. To be noted: L929 cells versus K-562 cells, read-out: Ratio IC50. The essentials: (§2)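 Both cell types were kept in medium with 10% FBS, 2 mM L-glutamine and penicillin/streptomycin at 37 °C, 5% CO2. Seeding was 0.7 × 10^5 cells per well for HCT-116, 0.1 × 10^6 for the other lines. Cells got compound in DMSO (0.1% final) for 72 h, then 0.5 mg/mL MTT for 3 h, with formazan read at 550 nm. IC50 came from nonlinear regression over three independent experiments in triplicate. SI is the L929 IC50 divided by the cancer-line IC50.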

Data set [4] relates to PC-3. The experiment in a line: Cytotoxicity against human PC-3 cells assessed as reduction in cell viability after 72 hrs by MTT assay. The format is functional, cell-based. To be noted: PC-3, 72 h. The essentials: (§3)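 Cells were grown in medium with 10% FBS, 2 mM L-glutamine, penicillin and streptomycin at 37 °C, 5% CO2. Seeding per well was 0.1 × 10^6 for leukaemia, PC3, L929 and NCI-H460, and 0.7 × 10^5 for HCT-116. Compounds in DMSO (0.1% final) were applied for 72 h. MTT (0.5 mg/mL) was added for 3 h, formazan dissolved in DMSO, and absorbance read at 550 nm. IC50 by nonlinear regression; three independent experiments in triplicate.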

Data set [5] deals with L929. The experiment in a line: Cytotoxicity against mouse L929 cells assessed as reduction in cell viability after 72 hrs by MTT assay. The format is cell-based. To be noted: L929, 72 h. The essentials: as §3
Data set [6] relates to K562. The experiment in a line: Cytotoxicity against human K562 cells assessed as reduction in cell viability after 72 hrs by MTT assay. The format is functional, cell-based. Conditions: K562, 72 h. The essentials:
as §3

The nature of data set [7]: Selectivity index, ratio of LC50 for cytotoxicity against albino Swiss mouse peritoneal macrophages to IC50 for Antitrypanosomal activity against Trypanosoma cruzi Y strain bloodstream trypomastigotes assessed as lysis of parasite in absence of mouse blood. The format is toxicity. The essentials:
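Y-strain bloodstream trypomastigotes came from infected albino mice at peak parasitaemia and were purified by differential centrifugation into RPMI. They were exposed 24 h at 37 °C without blood to compound (DMSO ≤0.4%).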

Data set [8] has as its system HCT-116. The experiment in a line: Cytotoxicity against human HCT-116 cells assessed as reduction in cell viability after 72 hrs by MTT assay. The format is functional, cell-based. To be noted: HCT-116, 72 h. In a few lines: as §3
For data set [9], the system named is HL-60. Kind of data set: Cytotoxicity against human HL-60 cells assessed as reduction in cell viability after 72 hrs by MTT assay. The format is functional, cell-based. To be noted: HL-60, 72 h. The essentials: as §1
Data set [10] can be described thus: Selectivity index, ratio of LC50 for cytotoxicity against albino Swiss mouse peritoneal macrophages to IC50 for Antitrypanosomal activity against Trypanosoma cruzi Y strain bloodstream trypomastigotes assessed as lysis of parasite in presence of 5 % mouse blood. The format is toxicity. In a few lines:
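Y-strain bloodstream trypomastigotes came from infected albino mice at peak parasitaemia and were purified by differential centrifugation. They were resuspended at 10^7/mL in RPMI with 10% mouse blood and mixed 1:1 with compound at twice the final concentration (DMSO ≤0.4%). Incubation was 24 h at 4 °C (5% blood per footnote).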

Data set [11] in a line: Selectivity index, ratio of IC50 for mouse L929 cells to IC50 for human PC3 cells after 72 hrs by MTT assay. The format is toxicity. Conditions: L929 cells versus PC3 cells, read-out: Ratio IC50. The essentials:
as §2

Data set [12] in a line: Selectivity index, ratio of IC50 for mouse L929 cells to IC50 for human HCT116 cells after 72 hrs by MTT assay. The format is toxicity. Conditions: L929 cells versus HCT116 cells, read-out: Ratio IC50. In a few lines: as §2
The nature of data set [13]: Selectivity index, ratio of IC50 for mouse L929 cells to IC50 for human HL-60cells after 72 hrs by MTT assay. The format is toxicity. Conditions: L929 cells versus HL-60 cells, read-out: Ratio IC50. The essentials: as §2
Data set [14] in a line: Cytotoxicity against human Lucena1 cells assessed as reduction in cell viability after 72 hrs by MTT assay. The format is functional, cell-based. To be noted: Lucena 1, 72 h. In a few lines:
as §3

Data set [15] is described as follows: Selectivity index, ratio of IC50 for mouse L929 cells to IC50 for human Lucena1 cells after 72 hrs by MTT assay. In a few lines:
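Selectivity index is the ratio of IC50 in murine L929 fibroblasts to IC50 in Lucena 1 cells, each measured by 72 h MTT assay (absorbance 550 nm). IC50 values came from nonlinear regression of three independent experiments in triplicate.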

Data set [16] can be described thus: Selectivity index, ratio of IC50 for mouse L929 cells to IC50 for human NCI-H460 cells after 72 hrs by MTT assay. The format is toxicity. To be noted: L929 cells versus NCI-H460 cells, read-out: Ratio IC50. The essentials:
as §2

In data set [17] the test system is Trypanosoma cruzi. The experiment in a line: Antitrypanosomal activity against Trypanosoma cruzi Y strain bloodstream trypomastigotes assessed as lysis of parasite in presence of 5 % mouse blood incubated for 24 hrs by Neubauer chamber method. The format is functional, organism-based. In a few lines: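 Y strain bloodstream trypomastigotes came from infected albino mice at peak parasitaemia, purified by differential centrifugation, in RPMI at 10^7 cells/mL with 10% mouse blood. They were mixed 1:1 with compound at twice the final concentration (5% blood final), 24 h at 4 °C, with DMSO ≤0.4% final. Neubauer chamber counting; IC50 is 50% lysis; at least three independent experiments.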

A short description of data set [18]: Cytotoxicity against albino Swiss mouse peritoneal macrophages assessed as reduction in cell viability incubated for 24 hrs by Presto blue assay. To be noted: read-out: LC50. The format is tissue-based, Macrophage. In a few lines:
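Primary peritoneal macrophages from Albino Swiss mice were seeded at 2.5 × 10^4 cells per well in RPMI-1640 (pH 7.2, 10% FBS, 2 mM glutamine) and grown 24 h at 37 °C. They were then treated 24 h at 37 °C with compound from DMSO stock (final DMSO ≤0.4%).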

Bounds are passed on as bounds.

Turning to `COc1ccc(SC2=CC(=O)C(=O)c3ccccc32)cc1`, the IC50 is above 20 µM in [1]; 3.9 µM in data set [2]; above 20 µM in data set [4]; above 20 µM in data set [5]; 13.3 µM in [6]; above 20 µM in [8]. Also, the IC50 in [9] was 9.38 µM; in [14], above 20 µM; in data set [17], 112 µM. In addition, the selectivity ratio at 72 h in [3] came out at 2.5; in data set [11] it was 1; in [12], 1; in data set [13], 3.6; in data set [16], 1. Besides, the selectivity ratio in [7] came out at 10.6; in data set [10] it was 0.37. Moreover, in data set [15], the “Ratio IC50” value is 1. In data set [18], the CC50 at 24 h was 41.5 µM.

With `O=C(Cn1ccnc1[N+](=O)[O-])NCc1ccccc1` [BENZNIDAZOLE], in data set [2], the IC50 came out at 9.7 µM. Besides, the selectivity ratio is above 413 in data set [7] and above 38.6 in [10]. The CC50 at 24 h in [18] was above 4000 µM.

As for `Cc1ccc(S(=O)(=O)n2cc(COC3=C/C(=N\c4ccc(F)cc4)c4ccccc4C3=O)nn2)cc1`, the half-maximal inhibitory concentration (IC50) in data set [1] is 7.36 µM; in data set [4], 2.03 µM; in data set [5] it was above 20 µM; in data set [6] it was 7.7 µM; in data set [8], 5.75 µM; in [9] it was 7.52 µM. Moreover, the figures for the 50% inhibitory concentration (IC50) in data set [14] and in [17] were 6.58 µM and above 500 µM, respectively. Moreover, the selectivity ratio at 72 h in data set [3] amounted to 2.6; in [11], 9.8; in data set [12] it was 3.5; in [13] it was 2.6; in data set [16] it was 2.7. The selectivity ratio in data set [10] is above 18.6. In addition, in data set [15], the “Ratio IC50” value is on record as 3. In [18], the CC50 at 24 h was 26.9 µM.

`CC(=O)c1ccc(/N=C2\C=C(OCc3cn(S(=O)(=O)c4ccc(C)cc4)nn3)C(=O)c3ccccc32)cc1`: the IC50 in data set [1] is 15.8 µM; in [4], 3.91 µM; in data set [5], 10.8 µM; in data set [6] it was 5.52 µM; in [8] it was 6.27 µM; in data set [9], 5.3 µM. Also, the values for the IC50 in data set [14] and in [17] were 6.46 µM and above 500 µM, respectively. Also, the selectivity ratio at 72 h in data set [3] was 1.9; in data set [11], 2.7; in [12], 1.7; in [13], 2; in data set [16] it was 0.7. For the same molecule, in data set [10], the selectivity ratio is above 12.3. Also, in data set [15], the “Ratio IC50” value was 1.7. Also, the CC50 at 24 h in data set [18] was found to be 40.6 µM.

Consider `COc1ccc(/N=C2\C=C(OCc3cn(S(=O)(=O)c4ccc(C)cc4)nn3)C(=O)c3ccccc32)cc1`, for which the IC50 in data set [1] was 8.39 µM; in data set [4], above 20 µM; in [5] it was above 20 µM; in data set [6], above 20 µM; in [8], 7.43 µM; in data set [9], 6.96 µM. The concentration for half-maximal inhibition (IC50) is 4.58 µM in [14] and above 500 µM in [17]. Also, the selectivity ratio at 72 h in [3] turned out to be 1; in data set [11], 1; in [12] it was 2.9; in data set [13] it was 3.3; in data set [16], 2.6. The selectivity ratio in data set [10] is above 11.3. Besides, the “Ratio IC50” value in data set [15] is 5.4. Further, the CC50 at 24 h in [18] is 44.3 µM.

For `Cc1ccc(S(=O)(=O)n2cc(COC3=C/C(=N\c4ccccc4)c4ccccc4C3=O)nn2)cc1`, the IC50 in [1] is 7.22 µM; in [4], above 20 µM; in [5] it was above 20 µM; in [6], 12.2 µM; in [8], 5.37 µM; in data set [9], 6.71 µM. For the same molecule, the IC50 is 3.67 µM in data set [14] and above 500 µM in data set [17]. Further, the selectivity ratio at 72 h is 1.7 in data set [3]; 1 in data set [11]; 3.8 in [12]; 3.1 in [13]; 2.9 in [16]. Also, in [10], the selectivity ratio is above 6.19. Also, in [15], the “Ratio IC50” value is listed as 5.6. In data set [18], the CC50 at 24 h was found to be 80.8 µM.

What is called IC50 is the concentration needed to halve the response being measured.
